# Source: ChEMBL document CHEMBL1125263, “Streptonigrin and related compounds. 5. Synthesis and evaluation of some isoquinoline analogues” (J Med Chem, 1991)
# What was measured:
# Bacillus subtilis [1] = assay: In vitro antibacterial activity measured against Bacillus subtilis and relative potency expressed with respect to streptonigrin.; format: functional
# Summary of the method: (§1)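 Agar disc-diffusion plates seeded with B. subtilis spores, six discs per plate, incubated at 37 °C for 20 h. Zones of inhibition measured and averaged over four replicates. Zone diameter varied linearly with log concentration. Slopes were fitted by regression, with standard errors of the slope calculated.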
# Lepidium sativum [2] = assay: In vitro root inhibition activity measured using seedlings of Lepidium sativum, and relative potency expressed with respect to streptonigrin.; format: functional
# Summary of the method: (§2)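 Cress (L. sativum) seeds soaked in water 15–20 min, germinated on 0.6% agar at 27 °C in the dark for 24 h until radicles were ca. 1 cm. DMSO solutions (2000–40 μg/mL stocks, 200 μL per 20 mL agar) were set in 0.6% agar; DMSO-only controls. Eight seedlings per plate, 24 h at 27 °C in the dark. New root growth measured, duplicate runs (16 seedlings). %I = 1 − (T/C) × 100; probit analysis and linear regression gave I50.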
# Lepidium sativum [3] = assay: In vitro root inhibition activity using seedlings of Lepidium sativum; format: functional, organism-based; summary of the method: as §2
# Bacillus subtilis [4] = assay: Antibacterial activity against Bacillus subtilis and values were expressed as standard error for slope; format: functional; summary of the method: as §1
# Bacillus subtilis [5] = assay: In vitro antibacterial activity against Bacillus subtilis; format: functional
Compound,Relative potency (Bacillus subtilis [1]),Relative potency (Lepidium sativum [2]),I50 (Lepidium sativum [3]),Slope (Bacillus subtilis [4]),MIC (Bacillus subtilis [5])
COC1=C(N)C(=O)c2c(ccnc2-c2cccc([N+](=O)[O-])c2)C1=O,0.26,1.96,6.43 nM ml-1,4.93,5.2 µM
COC1=C(N)C(=O)c2nc(-c3ccccn3)ccc2C1=O,0.1,1.37,9.18 nM ml-1,10.23,14.1 µM
COC1=C(N)C(=O)c2c(ccnc2-c2ccc(N)cc2)C1=O,0.04,0.82,15.49 nM ml-1,12.64,35.8 µM
C/N=C1\C(=O)c2ccnc(-c3ccccc3[N+](=O)[O-])c2C(O)=C1Br,0.2,1.3,10 nM ml-1,5.21,6.76 µM
COC1=C(N)C(=O)c2c(ccnc2Cc2ccccc2)C1=O,0.09,0.92,13.7 nM ml-1,11.31,16 µM
C/N=C1\C(=O)c2ccnc(Cc3ccccc3)c2C(O)=C1Br,0.09,0.42,30.05 nM ml-1,11.31,16 µM
COC1=C(N)C(=O)c2c(ccnc2-c2ccc([N+](=O)[O-])cc2)C1=O,,1.34,9.41 nM ml-1,,
COC1=C(N)C(=O)c2nc(-c3nc(C(=O)O)c(C)cc3N)ccc2C1=O,5.48,2.3,5.5 nM ml-1,4.75,0.25 µM
COC1=C(N)C(=O)c2c(ccnc2-c2ccccc2)C1=O,0.05,1.12,11.25 nM ml-1,14.78,27.2 µM
COC1=C(N)C(=O)c2c(ccnc2-c2ccccc2[N+](=O)[O-])C1=O,0.15,2.09,6.03 nM ml-1,10.3,9 µM
COC1=C(N)C(=O)c2c(ccnc2-c2cccc(N)c2)C1=O,0.04,0.57,22.37 nM ml-1,11.7,33.4 µM
COC1=C(N)C(=O)c2c(ccnc2-c2ccccc2N)C1=O,0.08,0.19,65 nM ml-1,9.2,17.2 µM
COC1=C(N)C(=O)c2c(ccnc2-c2ccccn2)C1=O,0.03,0.99,12.7 nM ml-1,12.37,39.3 µM
COC1=C(N)C(=O)c2nc(-c3nc(C(=O)O)c(C)c(-c4ccc(OC)c(OC)c4O)c3N)ccc2C1=O [STREPTONIGRIN],1,1,12.65 nM ml-1,5.51,1.37 µM
